Measured values from different studies.
Target: Tyrosine-protein kinase Fyn (FYN, Homo sapiens, UniProt P06241)

CC(C)(C)c1cc(C=C(C#N)C#N)cc(Br)c1O  remaining activity (enzyme activity, inhibitor; 0.5 µM): 67.2%
C#Cc1n[nH]c2c(-c3cn([C@@H](C)c4ccccn4)c(=O)[nH]c3=O)cc(F)cc12  inhibition (enzyme activity, inhibitor; 0.1 µM): 1.4%
Cn1cc(-c2cc(F)cc(N3CCn4c(cc5c4CCCC5)C3=O)c2CO)cc(Nc2ccc(N3CCN(C4COC4)CC3)cn2)c1=O  inhibition (enzyme activity, inhibitor; 0.1 µM): 8%
Cn1cncc1[C@](O)(COc1ccc(C#N)cc1-c1ccc(OC(F)(F)F)cc1)c1ccc(C#N)cc1  remaining binding (cell-free assay, competition with immobilised ligand; 1 µM): 100%
O=C(Nc1cccnn1)N1CCN([C@@H]2CCOc3cc(C(F)(F)F)ccc32)CC1  inhibition (enzyme activity, inhibitor; 20 µM): 0%
Nc1ncc(-c2nc(N3CCOCC3)nc(N3CCOCC3)n2)c(C(F)F)n1  remaining binding (binding, competition with immobilised ligand; 10 µM): 100%
Cc1nn(C)cc1-c1nc2c(N3CCN(Cc4ccc(Cl)cc4)CC3)c(Cl)cnc2[nH]1  remaining binding (binding, competition with immobilised ligand; 1 µM): 100%
O=c1[nH]c2ccccc2n1C1CCN(Cc2ccc(-c3[nH]c4cc5ncnc5cc4nc3-c3ccccc3)cc2)CC1  remaining signal (cell-free assay; 0.5 µM): 101%
Cc1ncc(C)n2nc(/C=C/c3nc(N4CCCC4)cc(N4CCOCC4)n3)nc12  inhibition (enzyme activity, inhibitor; 10 µM): 9%
COc1ncccc1-c1cnn2ccc(N3CCN(C(=O)OC(C)C)CC3)nc12  remaining binding (binding, competition with immobilised ligand; 1 µM): 49%
N#CC1(c2ccccn2)CCN(Cc2cc(C(=O)O)c(=O)n3ccccc23)CC1  remaining binding (cell-free assay, competition with immobilised ligand; 1 µM): 99%
Cn1cc(-c2cccc(N3CCc4c(sc5c4CC(C)(C)C5)C3=O)c2CO)cc(Nc2ccncn2)c1=O  inhibition (enzyme activity, inhibitor; 1 µM): 6%
C#Cc1n[nH]c2c(-c3cn([C@@H](C)c4ccccc4)c(=O)[nH]c3=O)cc(F)cc12  inhibition (enzyme activity, inhibitor; 0.1 µM): 0.7%
